Results pooled from the literature.
Target: Mitogen-activated protein kinase 8 (MAPK8, Homo sapiens, UniProt P45983)

SMILES | read-out | technique | tested at | remaining binding [%]
O=C(c1ccc(Nc2ncc(Cl)c(-c3cc4ccccc4s3)n2)cc1)N1CCC(N2CCCC2)CC1 | binding | competition with immobilised ligand | 1 µM | 3
COC(=O)Nc1nc2ccc(C(=O)c3ccccc3)cc2[nH]1 | cell-free assay | competition with immobilised ligand | 10 µM | 14
C[C@@H]1CN(c2ccc3ncc(-c4ccc5[nH]nc(C6CC6)c5c4)n3n2)C[C@H](C)O1 | binding | competition with immobilised ligand | 0.5 µM | 54
C[C@H](c1ccc(F)cc1)N(Cc1cccc(C(=O)O)c1)C(=O)c1cnc2ccccc2c1 | cell-free assay | competition with immobilised ligand | 1 µM | 100
Cc1cnc(Nc2ccc(C(=O)N3CCC(N4CCCC4)CC3)cc2)nc1-c1cc2ccccc2s1 | binding | competition with immobilised ligand | 1 µM | 4.5
CC1CCCN1c1nccc(-c2cnn3ncccc23)n1 (stereo not drawn) | binding | competition with immobilised ligand | 1 µM | 94
Nc1ncc2c(n1)-c1c([nH]c3ccc(C#CC4CC4)cc13)CCCC2 | binding | competition with immobilised ligand | 1 µM | 66
N#Cc1ccccc1CSc1nnc2c(n1)[nH]c1ccccc12 | binding | competition with immobilised ligand | 10 µM | 96
Cc1cnn2ncc(-c3ccnc(N(C)C)n3)c2c1 | binding |  | 1 µM | 67
c1cncc(-c2cccc(Nc3nccc(NC4CCCCC4)n3)c2)c1 | binding | competition with immobilised ligand | 10 µM | 24
O=c1nc(-c2ccccn2)sc2ccccc12 | binding | competition with immobilised ligand | 1 µM | 100
C[C@@H]1CCN(c2nccc(-c3cnn4ncccc34)n2)C1 | binding | competition with immobilised ligand | 1 µM | 23
CC(=O)N1CCC(c2ccc(C(=O)NC(=N)N)cc2C(F)(F)F)CC1 | cell-free assay | competition with immobilised ligand | 1 µM | 73
CNC(=O)[C@@H]1CC[C@@H](n2c(-c3ccc4cnccc4c3)nc3ccc(C(=O)NCc4cccc(C(N)=O)c4)cc32)C1 | binding | competition with immobilised ligand | 1 µM | 82
O=C(c1ccc(Nc2ncc(Cl)c(-c3ccc(Cl)s3)n2)cc1)N1CCC(N2CCCC2)CC1 | binding | competition with immobilised ligand | 1 µM | 0.3
CN(CCCC(F)(F)F)c1nccc(-c2cnn3ncccc23)n1 | binding | competition with immobilised ligand | 1 µM | 100
NS(=O)(=O)c1cc(NC(=O)Cc2ccccc2)ccc1Oc1cccc(Cl)c1 | cell-free assay | competition with immobilised ligand | 1 µM | 69
N[C@@H]1CCN(c2nccc(-c3cnn4ncccc34)n2)C1 | binding |  | 1 µM | 27
Nc1c(C(=O)NCc2ccc(C(=O)NCCCC3CCCCC3)cc2)cnn1-c1ccccc1 | cell-free assay | competition with immobilised ligand | 0.1 µM | 100
O=C(Nc1c[nH]nc1C(=O)NC1CCNCC1)c1cc(F)cc(F)c1 | binding | competition with immobilised ligand | 1 µM | 65
c1cnn2ncc(-c3ccnc(N4CCC45COC5)n3)c2c1 | binding | competition with immobilised ligand | 1 µM | 26
Cn1nc(C(=O)NCc2ccc(C(=O)O)cc2)cc1-c1ccc2[nH]ccc2c1 | cell-free assay | competition with immobilised ligand | 0.1 µM | 88
CN(c1nccc(-c2cnn3ncccc23)n1)C1CC1 | binding |  | 1 µM | 100
O=C(O)c1cc(-c2ccc(C3CCNCC3)cc2)c2ccc(-c3ccc(C(F)(F)F)cc3)cc2c1 | cell-free assay | competition with immobilised ligand | 1 µM | 100
